The results in this text go back to article PMC6030701 (EMBO Reports, 2018).

Data set [1] addresses T1, MSP domain of MOSPD2 (Homo sapiens, UniProt Q8NHP6).
T1 sequence (Q8NHP6 282-490): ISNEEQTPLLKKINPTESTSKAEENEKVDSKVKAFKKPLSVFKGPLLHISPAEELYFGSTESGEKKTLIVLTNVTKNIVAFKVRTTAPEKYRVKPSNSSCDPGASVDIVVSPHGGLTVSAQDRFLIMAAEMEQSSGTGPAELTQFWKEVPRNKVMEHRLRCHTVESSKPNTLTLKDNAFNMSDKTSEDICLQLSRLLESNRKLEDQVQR
The data set can be described thus: Liposome aggregation. The conditions noted are these: DLS, 25°C. The data set is classed as biochemical.

Data set [2] has as its system RD/LD mutant MSP domain of MOSPD2. The data set can be described thus: Liposome aggregation. The data set is classed as biochemical. The following applies: DLS, 25°C, FFAT peptide 380 nM, RD/LD mutant MSP 760 nM.
The test system of data set [3] is STARD3 FA/YA. The data set can be described thus: MSP domain pull-down, STARD3 FA/YA mutant. The data set is classed as binding. The following applies: 6His MSP on NTA-Ni2+ resin, HeLa/STARD3 FA/YA protein extract, Western blot. Summed up: (§1)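 6His-tagged MSP domain (residues 282–490), from E. coli BL21 DE3 (1 mM IPTG, 20°C, 16 h), purified on Ni-NTA and by gel filtration. HeLa stable-line extract in PDB2 incubated 2.5 h, 4°C. Laemmli elution; blotted for STARD3, His, actin.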
(In general: Immunoblotting shows a protein as a band on a membrane.)

The subject of data set [4] is STARD3. Kind of data set: MSP domain pull-down, STARD3. The data set is classed as binding. The following applies: 6His MSP on NTA-Ni2+ resin, HeLa/STARD3 protein extract, Western blot. Summed up: as §1
Data set [5] deals with the molecule itself. The data set can be described thus: SEC. Background: In gel filtration, larger molecules generally elute earlier.

Turning to “WCSGKGDMSDEDDENEFFDAPEIITMPENLGH [FFAT‐containing peptide]”, the “size of liposome aggregates at end of kinetics” value in data set [1] (FFAT peptide 380 nM, MSP MOSPD2 WT 760 nM) was determined as 479 ± 87 nm. The “size of free liposomes” value in data set [1] (size distribution analysis) is on record as 97 ± 15 nm. For the same molecule, the liposome aggregation entry in data set [2] is listed as “no aggregation was observed”.

B1: wild‐type MSP domain of MOSPD2: recombinant MSP domain of MOSPD2 [282–490], expressed in E. coli (protein)
chain: T1 sequence (Q8NHP6 282-490)
modifications: left off: 6His, C-terminal, kept
Regarding B1, the “interaction with STARD3 FA/YA” value in data set [3] is given as “not with the STARD3 FA/YA mutant”. Moreover, the “interaction with STARD3” value in data set [4] is listed as “interacted specifically with STARD3”.

B2: MSP domain and coiled‐coil of VAP‐A [8–212], wild type (domain or fragment, human, UniProt Q9P0L0 8-212, looked up)
chain: MAKHEQILVLDPPTDLKFKGPFTDVVTTNLKLRNPSDRKVCFKVKTTAPRRYCVRPNSGIIDPGSTVTVSVMLQPFDYDPNEKSKHKFMVQTIFAPPNTSDMEAVWKEAKPDELMDSKLRCVFEMPNENDKLNDMEPSKAVPLNASKQDGPMPKPHSVSLNDTETRKLMEECKRLQGEMMKLSEENRHLRDEGLRLRKVAHSDKP
As a reminder, the stoichiometry N is a count of units in the complex or per binding partner. With B2, the “stoichiometry N” value in data set [5] was determined as 2.
